High-throughput results: PubChem, several laboratories
CRFR2-BP ag: CRF-BP/CRF-R2 complex agonism | HEK293 CRF-R2/CRF-BP, calcium dye fluorescence (FLIPR); percent of saturating CRF peptide response | activation, % at 13.2 µM | 350,000 compounds, 0.46% hits;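 active = activation of at least 50%, plus an integration ratio under a set limit after plate pattern correction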;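 also: plate controls were neutral control wells without compound for no effect and CRF at EC100 for full effect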
cardiac RTF act: cardiac RTF calcium sensitization. IANBD-labeled TnC RTF fluorescence at EC20 calcium; 0% EC20 calcium, 100% full calcium. 340,000 compounds, 0.24% hits. activation, % at 7.2 µM. P19429+P45379;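 active = activation above the mean over all tested compounds plus 3 SD, cut at about 30% in these data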;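 also: rise in fluorescence read as greater calcium sensitivity of cardiac thin filaments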
CRFR2-BP antag: CRF-BP/CRF-R2 complex antagonism; HEK293 CRF-R2/CRF-BP, CRF-induced calcium fluorescence; inhibition, % at 11.8 µM; 350,000 compounds, 0.59% hits;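 active = inhibition of the ligand-induced calcium signal above about 50% at the single tested concentration, limit read from the data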
Tn6 DDE FP: DD(E)-Tn6 binding inhibition, primary FP screen. Fibrin DD(E) TRITC-Tn6 fluorescence polarization displacement. AID 720509. 370,000 compounds, 0.21% hits. P02675. inhibition, % at 8.3 µM;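 active = inhibition above a per-campaign cutoff: mean of compounds within control limits plus 3 SD, cut at about 15% in these data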;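 also: 0% = median of all compound wells on the plate and 100% = blocking peptide control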
Target sequence (P02675 whole entry, looked up): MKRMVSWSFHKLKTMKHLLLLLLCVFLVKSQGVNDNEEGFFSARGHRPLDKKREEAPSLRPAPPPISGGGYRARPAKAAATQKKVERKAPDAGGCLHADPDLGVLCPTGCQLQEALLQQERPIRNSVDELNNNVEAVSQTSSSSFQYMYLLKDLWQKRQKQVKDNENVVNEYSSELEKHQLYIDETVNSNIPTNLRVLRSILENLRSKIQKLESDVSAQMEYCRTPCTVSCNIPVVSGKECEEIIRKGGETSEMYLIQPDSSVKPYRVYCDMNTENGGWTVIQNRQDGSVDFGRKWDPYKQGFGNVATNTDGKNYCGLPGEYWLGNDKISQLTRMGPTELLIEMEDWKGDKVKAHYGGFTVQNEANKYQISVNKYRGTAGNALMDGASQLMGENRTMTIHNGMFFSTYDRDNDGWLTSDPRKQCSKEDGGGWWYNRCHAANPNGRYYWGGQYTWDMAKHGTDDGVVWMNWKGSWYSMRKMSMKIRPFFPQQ
DDE Tn7 FP inh: DD(E)-Tn7 binding inhibition, primary FP screen. AID 720508. inhibition, % at 8.3 µM. FP displacement of FITC-Tn7 peptide from fibrin DD(E); 0% = median of compound wells per plate. 370,000 compounds, 0.13% hits;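 active = inhibition above the mean of compounds falling within the control limits plus 3 SD of them, cut at about 14% in these data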;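 also: 0% = plate median of compound wells and 100% = 10 µM Aha-Tn7 peptide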
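system = human fibrin DD(E) protein | quantity = DD(E) 2 µM final | medium = Tris/NaCl/CaCl2 buffer, pH 7.8 | also added = labelled Tn7 tracer, 0.1 µM | compound dosing = single point at 8.3 µM | timing = compound with protein 10 min, then 3 h after probe, room temperature | signal = FP measurement | benchmarks = Aha-Tn7 high control | repeats = one replicate per compound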
RTF Ca sens inh: cardiac RTF calcium desensitization. P19429+P45379. IANBD-labeled cardiac RTF, Ca2+ fluorescence. inhibition, % at 7.15 µM. 340,000 compounds, 0.12% hits. AID 493244;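 active = inhibition above the mean inhibition of all tested compounds plus 3 SD, cut at about 17% in these data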;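 also: assay run at fixed EC70 calcium of 1.6 mM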
DDE Tn7 confirm: DD(E)-Tn7 binding inhibition, FP confirmation. inhibition, % at 8.3 µM. FP displacement of TRITC-Tn7 peptide from DD(E); 0% set at plate's compound-well median. shares compounds with DDE Tn7 FP inh. AID 720628. 460 compounds, 5% hits;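 active = inhibition above the campaign cutoff, the mean of compounds within control limits plus 3 SD, cut at about 14% in these data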;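 also: 100% = median FP of high control wells holding Aha-Tn7 inhibitor peptide; displacers lower polarization since freed probe rises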
Tn7 DDE ctr: DD(E)-Tn7 binding inhibition, counter-screen. shares compounds with DDE Tn7 FP inh. fibrin DD(E), TRITC-Tn7 probe displacement, fluorescence polarization. AID 720633. inhibition, % at 8.3 µM. 460 compounds, 3% hits;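 active = inhibition above the cutoff, the mean of compounds lying between the control bounds plus 3 SD of those compounds, cut at about 17% in these data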;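 also: 0% = median of compound sample wells and 100% = excess unlabeled Aha-Tn7 peptide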
Active calls of the source: *. Most compounds without a hit are left out; they make up all but 1.4% or so of the library.

O=C(Cc1ccc2c(c1)OCO2)N1CCC(n2nc(-c3ccccc3)oc2=O)CC1 was read as Tn6 DDE FP 1 and DDE Tn7 FP inh 4.
`Cc1ccc(/C=C2\SC(=S)N(c3cccnc3)C2=O)cc1` gave CRFR2-BP ag -1, cardiac RTF act -3, CRFR2-BP antag -10, Tn6 DDE FP -2, DDE Tn7 FP inh 5 and RTF Ca sens inh 2.
COc1cccc(CC2(CO)CCCN(Cc3ccc(C)s3)C2)c1 (stereo not given) was read as CRFR2-BP ag 0, cardiac RTF act -3, CRFR2-BP antag 3, Tn6 DDE FP 4, DDE Tn7 FP inh -2 and RTF Ca sens inh -3.
Screening Cc1cc(C)cc(C(=O)OCCCN(C)C2CN(Cc3cn(Cc4ccc([N+](=O)[O-])cc4)nn3)S(=O)(=O)C2)c1 (stereo not given) returned Tn6 DDE FP -3 and DDE Tn7 FP inh 9.
COc1ccc(C(C(=O)NC2CCCCC2)N(C(=O)c2sc(C)nc2C)c2ccccc2)cc1 (stereo not given) was read as CRFR2-BP ag 1, cardiac RTF act 7, CRFR2-BP antag -4, Tn6 DDE FP -4, DDE Tn7 FP inh 5 and RTF Ca sens inh 2.
For Cc1ccc(N2C(=O)c3cccc4c(N)ccc(c34)C2=O)c2cccnc12 the results were CRFR2-BP ag 201*, cardiac RTF act 754*, CRFR2-BP antag -176, Tn6 DDE FP 0, DDE Tn7 FP inh 19*, RTF Ca sens inh inactive, DDE Tn7 confirm -33 and Tn7 DDE ctr 5.
Screening O=c1oc2c(O)cccc2cc1-c1nc2ccccc2[nH]1 returned CRFR2-BP ag 184*, cardiac RTF act 153*, CRFR2-BP antag -105, Tn6 DDE FP -4, DDE Tn7 FP inh 36*, RTF Ca sens inh -283, DDE Tn7 confirm 21* and Tn7 DDE ctr -4.
For COc1ccccc1NS(=O)(=O)c1cccc(C(=O)NCC(c2ccco2)N(C)C)c1 (stereo not given) the results were CRFR2-BP ag 0, cardiac RTF act -5, CRFR2-BP antag 3, Tn6 DDE FP 10, DDE Tn7 FP inh 14*, RTF Ca sens inh -6, DDE Tn7 confirm -1 and Tn7 DDE ctr 0.
For COC(=O)[C@]12C[C@H](CC(=O)NCc3cccc(C(F)(F)F)c3)C(=O)N(CCC3=CCCCC3)C1=C[C@H](C1CCCC1)O[C@@H]2C the results were Tn6 DDE FP 8 and DDE Tn7 FP inh 4.
`O=C(CCc1nnc(Cc2ccc(-c3ccccc3)cc2)o1)N1CCCC1` gave CRFR2-BP ag -1, cardiac RTF act 0, CRFR2-BP antag 6, Tn6 DDE FP 7, DDE Tn7 FP inh 16*, RTF Ca sens inh -10, DDE Tn7 confirm -6 and Tn7 DDE ctr -9.
Screening O=C(O)c1ccccc1SC1CC(=O)N(c2ccc3c(c2)OCO3)C1=O (stereo not given) returned CRFR2-BP ag -1, cardiac RTF act 10, CRFR2-BP antag 6, Tn6 DDE FP 2, DDE Tn7 FP inh -4 and RTF Ca sens inh -19.
Screening CCN(CC)C(=O)N1CCN(C)CC1 returned CRFR2-BP ag -1, cardiac RTF act -7, CRFR2-BP antag 3, Tn6 DDE FP 7, DDE Tn7 FP inh 15*, RTF Ca sens inh -1, DDE Tn7 confirm 0 and Tn7 DDE ctr 2.
Screening Cc1noc(C)c1S(=O)(=O)Nc1ccc2c(c1)C(=O)N([C@@H](C)CO)C[C@H](C)[C@@H](CN(C)Cc1ccc(C(F)(F)F)cc1)OCCCC[C@H](C)O2 returned CRFR2-BP ag 5, CRFR2-BP antag -24, Tn6 DDE FP -4, DDE Tn7 FP inh 14*, DDE Tn7 confirm 3 and Tn7 DDE ctr 2.
`CC(=O)Nc1cc2c(cc1C(=O)C(C)C)OCCO2` gave CRFR2-BP ag -1, cardiac RTF act -2, CRFR2-BP antag 5, Tn6 DDE FP -2, DDE Tn7 FP inh -6 and RTF Ca sens inh -4.
